Experimental findings from ChEMBL document CHEMBL4828721, “Substituted dienes prepared from betulinic acid - Synthesis, cytotoxicity, mechanism of action, and pharmacological parameters” (Eur J Med Chem, 2021) are described below.

Molecules are shown by their SMILES. pIC50: −log10 of the molar value. Activity calls are given as the source filed them. The calls are words filed in the database; no cut-off is given here.

Data set [1] relates to CCRF-CEM. Put plainly: Cytotoxicity against human CCRF-CEM cells assessed as reduction in cell viability measured after 72 hrs by MTS assay. It counts as functional, cell-based. In general terms: Tetrazolium assays rely on reduction of a dye to a coloured formazan, in cell work by metabolically active cells.
For data set [2], the system named is CCRF-CEM. Put plainly: Induction of apoptosis in human CCRF-CEM cells assessed as live cells at 5 times IC50 measured after 24 hrs by Annexin V-FITC/PI staining based flow cytometry analysis (Rvb= 96.7%). The data set is classed as functional. A general note: Flow cytometry measures light scatter and fluorescence of single cells or particles in a stream.
Data set [3] concerns CCRF-CEM. Description: Cell cycle arrest in human CCRF-CEM cells assessed as accumulation of cells at G2/M phase at 5 times IC50 measured after 24 hrs by propidium iodide staining based flow cytometry analysis (Rvb= 21.62%). The data set is classed as functional.
Data set [4] can be described thus: Cytotoxicity against human HCT116 p53-null cells assessed as reduction in cell viability measured after 72 hrs by MTS assay. The data set is classed as functional, cell-based.
Data set [5] can be described thus: Apparent permeability of the compound in human Caco2 cells at pH 7.4 at 10 micromol/L measured after 2 hrs by RF-MS analysis. It counts as ADME, cell-based. Particulars: Caco-2, pH 7.4, dose 10 µmol/L. Put shortly:
(§1)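 Caco-2 and MDCK-MDR1 cells grown on polyester Transwell filters (0.4 and 1 µm pores) in DMEM pH 7.4 with 10% FBS; monolayer integrity checked by Lucifer Yellow rejection. Cells washed and pre-equilibrated 1 h in HBSS pH 7.4, then dosed with compound in HBSS pH 7.4. Incubation was 1 h for MDCK and 2 h for Caco-2. Samples lyophilized and quantified by RapidFire MS/MS with internal standard. Duplicates. Papp = (dQ/dt)/(C0·A).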
On the technique in general: Passage across Caco-2 layers is used to estimate intestinal permeability.

For data set [6], the system named is MRC5. Description: Cytotoxicity against human MRC5 cells assessed as reduction in cell viability measured after 72 hrs by MTS assay. Particulars: MRC5, 72 h. The data set is classed as cell-based.
The test system of data set [7] is CCRF-CEM. Put plainly: Induction of apoptosis in human CCRF-CEM cells assessed as activation of caspase 8 at 5 times IC50 measured after 24 hrs by western blot analysis. The data set is classed as functional, cell-based. Put shortly: (§2)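 Protein (15 µg/lane) was resolved by 10% SDS-PAGE and transferred to nitrocellulose. Blocked in 5% milk/TBST, then probed overnight at 4 °C with primary antibodies (1:1000) and HRP secondaries. Detected by ECL, with β-actin as loading control.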

The subject of data set [8] is CCRF-CEM. Put plainly: Inhibition of RNA synthesis in human CCRF-CEM cells at IC50 by […] incorporation assay (Rvb= 36.54%). Also on record: scale not given: the % may be the effect or the level left. The data set is classed as functional.
In data set [9] the test system is CCRF-CEM. Description: Induction of apoptosis in human CCRF-CEM cells assessed as induction of PARP cleavage at 5 times IC50 measured after 24 hrs by western blot analysis. It counts as functional, cell-based. Summed up:
as §2

Data set [10] deals with CCRF-CEM. Description: Cell cycle arrest in human CCRF-CEM cells assessed as accumulation of cells at S phase at 5 times IC50 measured after 24 hrs by propidium iodide staining based flow cytometry analysis (Rvb= 38.17%). It counts as functional.
For data set [11], the system named is U2OS. Description: Cytotoxicity against human U2OS cells assessed as reduction in cell viability measured after 72 hrs by MTS assay. The data set is classed as functional, cell-based.
Data set [12] is described as follows: Apparent permeability of the compound in dog MDCK-MDR1 cells at pH 7.4 at 10 micromol/L measured after 1 hr by RF-MS analysis. The data set is classed as ADME, cell-based, Canis lupus familiaris. The note with it: MDCK-MDR1, pH 7.4, dose 10 µmol/L. Put shortly: as §1
Data set [13] is described as follows: Cytotoxicity against paclitaxel resistant human K562-Tax cells assessed as reduction in cell viability measured after 72 hrs by MTS assay. It counts as functional, cell-based.
The subject of data set [14] is CCRF-CEM. Put plainly: Cell cycle arrest in human CCRF-CEM cells assessed as accumulation of cells at G0/G1 phase at 5 times IC50 measured after 24 hrs by propidium iodide staining based flow cytometry analysis (Rvb= 40.20%). The data set is classed as functional.
In data set [15] the test system is CCRF-CEM. Description: Induction of apoptosis in human CCRF-CEM cells assessed as late apoptotic cells at IC50 measured after 24 hrs by Annexin V-FITC/PI staining based flow cytometry analysis (Rvb= 1.4%). The data set is classed as functional.
Data set [16] deals with CCRF-CEM. Put plainly: Cell cycle arrest in human CCRF-CEM cells assessed as accumulation of cells at S phase at IC50 measured after 24 hrs by propidium iodide staining based flow cytometry analysis (Rvb= 38.17%). It counts as functional.
The subject of data set [17] is CCRF-CEM. Put plainly: Induction of apoptosis in human CCRF-CEM cells assessed as activation of caspase 3 at 5 times IC50 measured after 24 hrs by western blot analysis. It counts as functional, cell-based. Summed up: as §2
Data set [18] is described as follows: Stability in human plasma assessed as parent compound remaining at 2 uM incubated for 60 mins by RF-MS analysis. The data set is classed as ADME, cell-free. The note with it: read-out: Stability.
The subject of data set [19] is CCRF-CEM. Description: Induction of cell cycle arrest in human CCRF-CEM cells assessed as downregulation of cyclin D1 protein expression at 5 times IC50 measured after 24 hrs by western blot analysis. The data set is classed as functional, cell-based. Summed up: as §2
Data set [20] concerns BJ. Put plainly: Cytotoxicity against human BJ cells assessed as reduction in cell viability measured after 72 hrs by MTS assay. It counts as cell-based.
For data set [21], the system named is CCRF-CEM. Put plainly: Induction of apoptosis in human CCRF-CEM cells assessed as early apoptotic cells at 5 times IC50 measured after 24 hrs by Annexin V-FITC/PI staining based flow cytometry analysis (Rvb= 1.6%). The data set is classed as functional.
The test system of data set [22] is CCRF-CEM. Put plainly: Induction of apoptosis in human CCRF-CEM cells assessed as downregulation of Bcl2 expression at 5 times IC50 measured after 24 hrs by western blot analysis. It counts as functional, cell-based. Put shortly: as §2
Data set [23] concerns CCRF-CEM. Put plainly: Induction of apoptosis in human CCRF-CEM cells assessed as upregulation of BAX expression at 5 times IC50 measured after 24 hrs by western blot analysis relative to control. It counts as functional. Put shortly: as §2
In data set [24] the test system is CCRF-CEM. Description: Induction of apoptosis in human CCRF-CEM cells assessed as dead cells at 5 times IC50 measured after 24 hrs by Annexin V-FITC/PI staining based flow cytometry analysis (Rvb= 0.3%). It counts as functional. Summed up:
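They were washed in ice-cold PBS and incubated with Annexin V-FITC plus PI for 20 min at room temperature in the dark. Cells were then pelleted and resuspended in binding buffer (10 mmol/L HEPES/NaOH pH 7.4, 140 mmol/L NaCl, 2.5 mmol/L CaCl2). Read on a FACSAria II, ≥10,000 cells per sample.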

As a reminder, the pIC50 is −log10 of the IC50, conventionally taken in molar units. The Papp is the rate of passage across a membrane or cell layer, normalised by area and donor concentration. `C=C(/C=C/c1cccc(Cl)c1)[C@@H]1CC[C@]2(C(=O)O)CC[C@]3(C)[C@H](CC[C@@H]4[C@@]5(C)CC[C@H](O)C(C)(C)[C@@H]5CC[C@]43C)[C@@H]12`: the negative-log IC50 (pIC50) in [1] was 5.49; in data set [4], 4.82; in [6] it was 4.49; in data set [11], 4.76; in [13], 4.59; in data set [20], less than 4.30. For the same compound, the Activity in data set [2] is listed as 88.5%; in data set [3], 12.28%; in [8], 18.97%; in [10], 37.93%; in data set [14] it was 49.79%; in data set [15], 4.6%. Moreover, the Activity in [16] was 42.75%; in [21], 5.3%. The Papp at 2 h, 10 µM in [5] was found to be 17.5 ×10⁻⁶ cm/s. Further, in [7], the outcome was inactive. Besides, the result in [9], in data set [17] and in [19] was Active. The apparent permeability coefficient (Papp) at 1 h, 10 µM in [12] came out at 22.4 ×10⁻⁶ cm/s. In addition, the remaining at 1 h, 2 µM in data set [18] turned out to be 89.5%.
Take `C=C(/C=C/c1ccc([N+](=O)[O-])cc1)[C@@H]1CC[C@]2(C(=O)O)CC[C@]3(C)[C@H](CC[C@@H]4[C@@]5(C)CC[C@H](O)C(C)(C)[C@@H]5CC[C@]43C)[C@@H]12`: the negative logarithm of the IC50 (pIC50) was 5.44 in data set [1]; 4.80 in data set [4]; 4.72 in data set [6]; 4.71 in [11]; 4.63 in data set [13]; 4.61 in data set [20]. Besides, the Activity in [2] is reported as 70.9%; in data set [3], 12.81%; in [8], 34.98%; in [10], 57.61%; in data set [23], 20%; in [14], 29.57%. The Activity in data set [15] stood at 4.9%; in [16] it was 28.44%; in data set [24] it was 1.9%; in data set [21], 17.6%. The result in data set [22], in [9], in data set [17] and in data set [19] was Active. For the same compound, the Papp at 2 h, 10 µM in data set [5] came to 0.96 ×10⁻⁶ cm/s. Moreover, the outcome in [7] was inactive. For the same compound, the apparent permeability (Papp) at 1 h, 10 µM in [12] was determined as 0.43 ×10⁻⁶ cm/s. Also, in [18], the remaining at 1 h, 2 µM is 69.3%.
